# CHRM4 agonist – agonists of human muscarinic M4 receptor (CHRM4); P08173; CHO-K1 hM4/Gqi5, Fluo-8 calcium fluorescence; vehicle 0%, full acetylcholine response 100%; activation, % at 3 µM; actives 0.14% (n = 360,000); AID 624127;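 active = activation above the run mean over all test wells plus 3 SD, cut at about 32% in these data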;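 note: peak over basal fluorescence ratio per well then scaled between controls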
# Target sequence (P08173 whole entry, looked up): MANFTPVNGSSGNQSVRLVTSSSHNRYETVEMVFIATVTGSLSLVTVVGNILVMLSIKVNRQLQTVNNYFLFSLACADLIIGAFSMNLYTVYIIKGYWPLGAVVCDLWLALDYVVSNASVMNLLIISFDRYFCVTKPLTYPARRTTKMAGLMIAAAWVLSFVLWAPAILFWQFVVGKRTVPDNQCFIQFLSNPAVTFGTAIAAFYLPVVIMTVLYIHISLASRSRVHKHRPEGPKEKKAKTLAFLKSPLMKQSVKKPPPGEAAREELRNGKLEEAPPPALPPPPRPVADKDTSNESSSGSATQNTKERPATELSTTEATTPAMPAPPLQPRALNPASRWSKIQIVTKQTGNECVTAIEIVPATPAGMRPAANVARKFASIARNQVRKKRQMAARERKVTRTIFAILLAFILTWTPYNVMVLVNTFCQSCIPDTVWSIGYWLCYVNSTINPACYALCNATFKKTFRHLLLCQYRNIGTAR
# M4 PAM – CHRM4 positive allosteric modulation; actives 0.4% (n = 360,000); P08173; AID 624126; CHO-K1 hM4/Gqi5, Fluo-8 calcium fluorescence, ACh EC20; 0% = ACh EC20, 100% = maximal ACh; activation, % at 3 µM;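 active = activation above its plate's cutoff, the mean activation of sample wells plus 3 SD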
# M5 antag – blocks acetylcholine activation of human M5 receptor; inhibition, % at 3 µM; P08912; actives 0.59% (n = 360,000); CHO-hM5 cells, Fluo-8 calcium fluorescence, ACh EC80;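 active = inhibition above a per-plate cutoff, the mean of that plate's test compounds plus 3 SD, cut at about 27% in these data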
# CHRM4 antagonist – blocks acetylcholine activation of human M4 receptor | P08173 | CHO-hM4 cells, ACh EC80, Fluo-8 calcium fluorescence | inhibition, % at 3 µM | actives 0.73% (n = 360,000) | AID 624125;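 active = inhibition above its plate's cutoff, the mean inhibition of sample wells plus 3 SD, cut at about 27% in these data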
# CHRM5 agonist – agonists of human muscarinic M5 receptor (CHRM5). P08912. CHO-K1 hM5 cells, Fluo-8 calcium fluorescence; 0% DMSO wells, 100% maximal acetylcholine response. activation, % at 3 µM. actives 0.19% (n = 360,000);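 active = activation above the run's mean over test compounds plus 3 SD, cut at about 23% in these data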;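 note: signal is peak over basal fluorescence ratio across the kinetic read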
# M5 PAM – positive allosteric modulators of human muscarinic M5 receptor | P08912 | CHO-K1 hM5, Fluo-8 calcium, ACh EC20 PAM; 0% = ACh EC20, 100% = ACh EC100 | activation, % at 3 µM | actives 0.3% (n = 360,000);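 active = activation above the run cutoff, the mean activation of all test compounds plus 3 SD, cut at about 18% in these data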
#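 System – CHO-K1 hM5 cells · Compound – 3 µM, single dose · Incubation – compound preincubation 140 s before EC20 acetylcholine addition · Technique – Fluo-8 calcium fluorescence · Measure – Max/basal fluorescence ratio as % of EC20–EC100 ACh window · Benchmarks – low control EC20 acetylcholine (0%), high control EC100 acetylcholine (100%) · Replication – singlicate, one well per test compound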
# Numbers stand for hits; - = inactive; ! = a repeat was not active. Compounds with a hit are over-represented: about 1.8% of the library has one in this group of screens.
SMILES,CHRM4 agonist,M4 PAM,M5 antag,CHRM4 antagonist,CHRM5 agonist,M5 PAM
CC(C)(C)N(Cc1ccccc1)C(=O)COC(=O)CSc1ccc([N+](=O)[O-])cc1,-,-,-,-,-,-
CNCC/C=C1/c2ccccc2CSc2ccccc21,-,-,80.8,42.8,-,-
CCOC(=O)C1=C(C)Nc2ccccc2N=C1NC(=O)C1CCN(C(=O)c2ccccc2C)CC1,-,-,-,-,-,-
CCOC(=O)[C@]12CCCC=C1N(CCC1=CCCCC1)C(=O)[C@H](CC(=O)NCc1cccc(C(F)(F)F)c1)C2,-,-,-,-,-,-
CC1CCCN(CCCCOc2cccc(Br)c2)C1 (stereo not given),-,-,-,35,-,-
S=C(Nc1ccc(Cl)cc1Cl)N1CCOCC1,-,21,-,-,-,-
CN(C)CCOc1ccc(-c2c(-c3ccccc3)sc3ccccc23)cc1,-,-,-,28,-,-
COCCN1C(=O)CCC1(C)c1nnnn1Cc1ccccc1 (stereo not given),-,-,-,-,-,-
COc1ccc(CCNC(=O)COC(=O)C2CC2)cc1OC,-,-,-,-,-,20
CCCNC(=O)c1nnsc1S(=O)c1ccc(Cl)cc1 (stereo not given),-,-,-,43,-,-
COc1cccc(/C=C/C(=O)OCC(=O)c2c[nH]c3ccccc23)c1OC,-,-,27,-,-,-
O=C(CN1CCc2ccccc2C1)Nc1ccc(OC(F)(F)F)cc1,-,-,-,82,-,-
CCN1/C(=C/c2cc[n+](CCCS(=O)(=O)[O-])c3ccccc23)Sc2ccccc21,-,-,-,-,-,-
CCc1ccc(OCC(=O)NNC(=O)c2cnccn2)c(Br)c1,-,20,-,-,-,-
Cc1onc(-c2c(F)cccc2Cl)c1C(=O)Nc1nccs1,-,-,-,-,-,-
COc1cccc2c(=O)n(CC(=O)NCCc3ccccc3)ccc12,-,-,-,29,-,-
CCC1CCCCN1S(=O)(=O)c1ccc(S(=O)(=O)N(Cc2cccs2)C2CC2)cc1 (stereo not given),-,-,-,45.1,-,-
O=C(CN1CCCCC1)NCC(=O)Nc1ccc(F)c(F)c1F,-,-,-,-,-,-
CCCCCn1nnc2c(=O)oc3ccccc3c21,-,28.3,-,-,-,-
COc1ccc(C)cc1NC(=O)CN1C(=O)COc2ccc(C)cc21,-,-,-,-,-,22
COc1ccccc1-c1cnc(C(O)c2ccc(C(C)(C)C)cc2)[nH]1 (stereo not given),-,-,-,-,-,-
O=C(c1cccc(Cl)c1)C1CCCN(C(=O)c2ccoc2)C1 (stereo not given),-,-,39.2,-,-,-
COc1ccc(N(C(=O)CNC(=O)c2ccco2)C(C(=O)NCC2CCCO2)c2ccccc2)cc1OC (stereo not given),-,-,-,-,-,-
COc1ccc(S(=O)(=O)N2CCC(C(=O)NC3CC(C)(C)NC(C)(C)C3)CC2)cc1,-,-,-,-,-,-
O=C(Nc1ccc(N2CCOCC2)cc1)Nc1ccc(Cl)c(Cl)c1,43,-,39,48,-,-
SMILES,CHRM4 agonist,M4 PAM,M5 antag,CHRM4 antagonist,CHRM5 agonist,M5 PAM
CCOC(=O)c1cnc2c(CC)cccc2c1NCCN1CCOCC1,-,-,27,-,-,-
Cc1ccc(C(=O)OCC(=O)N2CC(C)OC(C)C2)cc1 (stereo not given),-,16,-,-,-,-
COC(=O)c1cccc(NC(=O)/C=C/c2ccc3c(c2)OCO3)c1,-,-,-,-,-,-
O=C(O)c1cc(C(=O)O)cc(N2C(=O)CSC2=S)c1,-,17,-,-,-,-
CN(Cc1cnc2nc(N)nc(N)c2n1)c1ccc(C(=O)NC(CCC(=O)O)C(=O)O)cc1 (stereo not given),-,-,-,-,-,-
COCc1cc(C)c2c(N)c(C#N)sc2n1,-,33.7,-,-,-,-
CC(=O)c1ccc(N2CCN(CC(O)COC(c3ccccc3)c3ccccc3C)CC2)cc1 (stereo not given),-,-,32,81,-,-
Cc1ccc(N2CC(O)(c3cccs3)[N+]3=C2CCCC3)cc1 (stereo not given),-,-,42,40,-,-
CN(CCc1ccccc1)C(=O)c1ccc(NC(=O)Cc2ccc(NC(=O)C3CCN(S(=O)(=O)c4cccc([N+](=O)[O-])c4)CC3)cc2)cc1,-,-,-,-,-,-
OC(CCN1CCCCC1)c1ccc(-c2ccccc2)cc1 (stereo not given),-,-,-,-,-,-
CCN(CC)S(=O)(=O)c1cccc(NC(=O)/C=C/c2cccc([N+](=O)[O-])c2)c1,-,-,33,-,-,-
CC(C)CN(C(=O)c1cccc(Cl)c1)c1c(N)n(Cc2ccccc2)c(=O)[nH]c1=O,-,-,-,-,-,-
O=C1N[C@@H](c2ccccc2)COC(=O)[C@H](Cc2ccc(F)cc2)CC/C=C/C[C@H]1CC(=O)N(CCO)Cc1ccccc1,-,-,-,-,-,-
CCC(=O)N(Cc1ccco1)c1nc(-c2ccc(OC)cc2)cs1,-,-,-,-,-,-
CC(C)NC(=O)CN1CCN(C(=O)c2ccc3oc(CCCc4ccccc4)nc3c2)CC1,-,23,-,-,-,-
Cc1nn(C)c(C)c1CN(Cc1nc(CCC(C)C)no1)C(C)C,-,-,32,-,-,-
O=C(Cn1c(=O)oc2ccccc21)NCC1COc2ccccc2O1 (stereo not given),-,-,-,-,-,-
CCCCCCCNC(=O)CN1C(=O)CSc2ccc(S(=O)(=O)N3CCOCC3)cc21,-,-,29.9,-,-,-
COc1ccccc1OCC(O)CN1CCN(CC(=O)Nc2c(C)cccc2C)CC1 (stereo not given),-,-,-,28!,-,-
CCCCCCCCN1C(=O)[C@H](CC(=O)NCCc2ccccc2OC)C[C@@]2(C(=O)OC)CCCCC=C12,-,-,-,-,-,-
CC(=O)c1cn(CCOc2ccc(F)cc2)c2ccccc12,-,-,-,-,-,-
c1ccc(-c2csc3ncnc(NCC4COc5ccccc5O4)c23)cc1 (stereo not given),-,-,38,38,-,-
N=C(N)c1ccc(OCCCCCOc2ccc(C(=N)N)cc2)cc1,-,-,-,31,-,-
